# Experimental data: ChEMBL document CHEMBL2331240, “Focused library development of 2-phenylacrylamides as broad spectrum cytotoxic agents” (2013)
# What was measured:
# [1] = Cytotoxicity against human SJ-G2 cells assessed as growth inhibition measured after 72 hrs by MTT assay; type: functional; settings: SJ-G2, 72 h
# In short: (§1)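 Cells in log phase were seeded in duplicate at 2500–4000 cells/well in supplemented DMEM (37 °C, 5% CO2). Drug from a 40 mM DMSO stock was added on day 0, 24 h post-plating. Read-out was MTT absorbance at 540 nm after 72 h.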
# SW480 = assay: Cytotoxicity against human SW480 cells assessed as growth inhibition measured after 72 hrs by MTT assay; type: functional; settings: SW480, 72 h; in short: as §1
# [2] = Cytotoxicity against human MIA cells assessed as growth inhibition measured after 72 hrs by MTT assay; type: functional; in short: as §1
# DU-145 = assay: Cytotoxicity against human DU145 cells assessed as growth inhibition measured after 72 hrs by MTT assay; type: functional; settings: DU-145, 72 h; in short: as §1
# [3] = Cytotoxicity against mouse SMA cells assessed as growth inhibition measured after 72 hrs by MTT assay
# A2780 = assay: Cytotoxicity against human A2780 cells assessed as growth inhibition measured after 72 hrs by MTT assay; type: functional; settings: A2780, 72 h; in short: as §1
# [4] = Cytotoxicity against human BE(2)-C cells assessed as growth inhibition measured after 72 hrs by MTT assay; type: functional; in short: as §1
# HT-29 = assay: Cytotoxicity against human HT-29 cells assessed as growth inhibition measured after 72 hrs by MTT assay; type: functional; settings: HT-29, 72 h; in short: as §1
# A-431 = assay: Cytotoxicity against human A431 cells assessed as growth inhibition measured after 72 hrs by MTT assay; type: functional; settings: A-431, 72 h; in short: as §1
# MCF7 = assay: Cytotoxicity against human MCF7 cells assessed as growth inhibition measured after 72 hrs by MTT assay; type: functional; settings: MCF7, 72 h; in short: as §1
# [5] = Cytotoxicity against human H460 cells assessed as growth inhibition measured after 72 hrs by MTT assay; type: functional; settings: NCI-H460, 72 h; in short: as §1
smiles,measurement,setting,value
N#C/C(=C\c1ccco1)C(=O)NCc1ccc(Cl)c(Cl)c1,GI50,[1],> 50 µM
same,GI50,SW480,> 50 µM
same,GI50,[2],> 50 µM
same,GI50,DU-145,24 µM
same,GI50,[3],38 µM
same,GI50,A2780,> 50 µM
same,GI50,[4],> 50 µM
same,GI50,HT-29,20 µM
same,GI50,A-431,> 50 µM
same,GI50,MCF7,20 µM
same,GI50,[5],> 50 µM
COc1ccc(CNC(=O)/C(C#N)=C/c2ccccc2)cc1,GI50,[1],17 µM
same,GI50,SW480,14 µM
same,GI50,[2],24 µM
same,GI50,DU-145,13 µM
same,GI50,[3],16 µM
same,GI50,A2780,9 µM
same,GI50,[4],15 µM
same,GI50,HT-29,9 µM
same,GI50,A-431,9 µM
same,GI50,MCF7,18 µM
same,GI50,[5],18 µM
COc1ccc(CNC(=O)/C(C#N)=C/c2ccoc2)cc1,GI50,[1],8 µM
same,GI50,SW480,8 µM
same,GI50,[2],8 µM
same,GI50,DU-145,7 µM
same,GI50,[3],7 µM
same,GI50,A2780,6 µM
same,GI50,[4],7 µM
same,GI50,HT-29,6 µM
same,GI50,A-431,5 µM
same,GI50,MCF7,7 µM
same,GI50,[5],8 µM
N#C/C(=C\c1ccc2ccccc2c1)C(=O)NCc1ccc(Cl)c(Cl)c1,GI50,[1],49 µM
same,GI50,SW480,50 µM
same,GI50,[2],44 µM
same,GI50,DU-145,77 µM
same,GI50,[3],64 µM
same,GI50,A2780,44 µM
same,GI50,[4],40 µM
same,GI50,HT-29,44 µM
same,GI50,A-431,50 µM
same,GI50,MCF7,29 µM
same,GI50,[5],> 100 µM
COc1ccc(CNC(=O)/C(C#N)=C/c2cc(Br)co2)cc1,GI50,[1],23 µM
same,GI50,SW480,> 100 µM
same,GI50,[2],65 µM
same,GI50,DU-145,61 µM
same,GI50,[3],> 100 µM
same,GI50,A2780,28 µM
same,GI50,[4],36 µM
same,GI50,HT-29,36 µM
same,GI50,A-431,14 µM
same,GI50,MCF7,20 µM
same,GI50,[5],> 100 µM
COc1ccc(CNC(=O)/C(C#N)=C/c2ccc(Cl)cc2)cc1,GI50,[1],11 µM
same,GI50,SW480,10 µM
same,GI50,[2],16 µM
same,GI50,DU-145,7 µM
same,GI50,[3],17 µM
same,GI50,A2780,7 µM
same,GI50,[4],12 µM
same,GI50,HT-29,7 µM
same,GI50,A-431,6 µM
same,GI50,MCF7,11 µM
same,GI50,[5],14 µM
COc1ccc(CNC(=O)/C(C#N)=C/c2ccc3ccccc3c2)cc1,GI50,[1],40 µM
same,GI50,SW480,41 µM
same,GI50,[2],49 µM
same,GI50,DU-145,80 µM
same,GI50,[3],43 µM
same,GI50,A2780,40 µM
same,GI50,[4],42 µM
same,GI50,HT-29,54 µM
same,GI50,A-431,37 µM
same,GI50,MCF7,33 µM
same,GI50,[5],> 100 µM
N#C/C(=C\c1c(F)c(F)c(F)c(F)c1F)C(=O)c1ccc[nH]1,GI50,[1],23 µM
same,GI50,SW480,> 100 µM
same,GI50,[2],25 µM
same,GI50,DU-145,> 100 µM
same,GI50,[3],> 100 µM
same,GI50,A2780,64 µM
same,GI50,[4],14 µM
same,GI50,HT-29,224 µM
same,GI50,A-431,64 µM
same,GI50,MCF7,23 µM
same,GI50,[5],31 µM
COc1ccc(CNC(=O)/C(C#N)=C/c2cccc3ccccc23)cc1,GI50,[1],15 µM
same,GI50,SW480,14 µM
same,GI50,[2],15 µM
same,GI50,DU-145,16 µM
same,GI50,[3],15 µM
same,GI50,A2780,16 µM
same,GI50,[4],14 µM
same,GI50,HT-29,13 µM
same,GI50,A-431,15 µM
same,GI50,MCF7,16 µM
same,GI50,[5],15 µM
N#C/C(=C\c1ccc(Cl)cc1)C(=O)NCc1ccc(Cl)c(Cl)c1,GI50,[1],30 µM
same,GI50,SW480,30 µM
same,GI50,[2],31 µM
same,GI50,DU-145,30 µM
same,GI50,[3],33 µM
same,GI50,A2780,32 µM
same,GI50,[4],31 µM
same,GI50,HT-29,33 µM
same,GI50,A-431,30 µM
same,GI50,MCF7,21 µM
same,GI50,[5],33 µM
COc1ccc(CNC(=O)/C(C#N)=C/c2ccco2)cc1,GI50,[1],31 µM
same,GI50,SW480,31 µM
same,GI50,[2],34 µM
same,GI50,DU-145,29 µM
same,GI50,[3],33 µM
same,GI50,A2780,24 µM
same,GI50,[4],24 µM
same,GI50,HT-29,22 µM
same,GI50,A-431,16 µM
same,GI50,MCF7,27 µM
same,GI50,[5],32 µM
COc1ccc(CNC(=O)/C(C#N)=C/c2ccc[nH]2)cc1,GI50,[1],> 50 µM
same,GI50,SW480,> 50 µM
same,GI50,[2],> 50 µM
same,GI50,DU-145,> 50 µM
same,GI50,[3],> 50 µM
same,GI50,A2780,> 50 µM
same,GI50,[4],47 µM
same,GI50,HT-29,> 50 µM
same,GI50,A-431,> 50 µM
same,GI50,MCF7,34 µM
same,GI50,[5],> 50 µM
COc1ccc(CNC(=O)/C(C#N)=C/c2ccc(Cl)o2)cc1,GI50,[1],13 µM
same,GI50,SW480,13 µM
same,GI50,[2],15 µM
same,GI50,DU-145,12 µM
same,GI50,[3],14 µM
same,GI50,A2780,9 µM
same,GI50,[4],11 µM
same,GI50,HT-29,9 µM
same,GI50,A-431,9 µM
same,GI50,MCF7,9 µM
same,GI50,[5],15 µM
COc1ccc(CNC(=O)/C(C#N)=C/c2ccc(Br)o2)cc1,GI50,[1],13 µM
same,GI50,SW480,14 µM
same,GI50,[2],16 µM
same,GI50,DU-145,12 µM
same,GI50,[3],14 µM
same,GI50,A2780,12 µM
same,GI50,[4],13 µM
same,GI50,HT-29,10 µM
same,GI50,A-431,9 µM
same,GI50,MCF7,11 µM
same,GI50,[5],16 µM
N#C/C(=C\c1c(F)c(F)c(F)c(F)c1F)C(=O)c1c[nH]c2ccccc12,GI50,[1],14 µM
same,GI50,SW480,18 µM
same,GI50,[2],21 µM
same,GI50,DU-145,30 µM
same,GI50,[3],20 µM
same,GI50,A2780,11 µM
same,GI50,[4],10 µM
same,GI50,HT-29,18 µM
same,GI50,A-431,19 µM
same,GI50,MCF7,13 µM
same,GI50,[5],35 µM
N#C/C(=C\c1ccc([N+](=O)[O-])cc1)C(=O)c1c[nH]c2ccccc12,GI50,[1],37 µM
same,GI50,SW480,42 µM
same,GI50,[2],46 µM
same,GI50,DU-145,59 µM
same,GI50,[3],60 µM
same,GI50,A2780,48 µM
same,GI50,[4],40 µM
same,GI50,HT-29,41 µM
same,GI50,A-431,46 µM
same,GI50,MCF7,35 µM
same,GI50,[5],47 µM
N#C/C(=C\c1cccc2ccccc12)C(=O)NCc1ccc(Cl)c(Cl)c1,GI50,[1],13 µM
same,GI50,SW480,11 µM
same,GI50,[2],8 µM
same,GI50,DU-145,12 µM
same,GI50,[3],7 µM
same,GI50,A2780,7 µM
same,GI50,[4],7 µM
same,GI50,HT-29,7 µM
same,GI50,A-431,8 µM
same,GI50,MCF7,8 µM
same,GI50,[5],7 µM
N#C/C(=C\c1ccccc1)C(=O)NCc1ccc(Cl)c(Cl)c1,GI50,[1],43 µM
same,GI50,SW480,49 µM
same,GI50,[2],47 µM
same,GI50,DU-145,71 µM
same,GI50,[3],43 µM
same,GI50,A2780,49 µM
same,GI50,[4],32 µM
same,GI50,HT-29,70 µM
same,GI50,A-431,43 µM
same,GI50,MCF7,29 µM
same,GI50,[5],61 µM
N#C/C(=C\c1c[nH]c2ccccc12)C(=O)c1c[nH]c2ccccc12,GI50,[1],13 µM
same,GI50,SW480,8.3 µM
same,GI50,[2],14 µM
same,GI50,DU-145,17 µM
same,GI50,[3],15 µM
same,GI50,A2780,9.3 µM
same,GI50,[4],12 µM
same,GI50,HT-29,6 µM
same,GI50,A-431,7.6 µM
same,GI50,MCF7,11 µM
same,GI50,[5],7.6 µM
COc1ccc(CNC(=O)/C(C#N)=C/c2ccc(C)cc2)cc1,GI50,[1],39 µM
same,GI50,SW480,34 µM
same,GI50,[2],38 µM
same,GI50,DU-145,34 µM
same,GI50,[3],42 µM
same,GI50,A2780,33 µM
same,GI50,[4],35 µM
same,GI50,HT-29,36 µM
same,GI50,A-431,26 µM
same,GI50,MCF7,36 µM
same,GI50,[5],41 µM
N#C/C(=C\c1ccc[nH]1)C(=O)NCc1ccc(Cl)c(Cl)c1,GI50,[1],> 50 µM
same,GI50,SW480,> 50 µM
same,GI50,[2],> 50 µM
same,GI50,DU-145,> 50 µM
same,GI50,[3],> 50 µM
same,GI50,A2780,> 50 µM
same,GI50,[4],43 µM
same,GI50,HT-29,85 µM
same,GI50,A-431,> 50 µM
same,GI50,MCF7,6 µM
same,GI50,[5],> 50 µM
COc1ccc(CNC(=O)/C(C#N)=C/c2ccc(C)o2)cc1,GI50,[1],75 µM
same,GI50,SW480,29 µM
same,GI50,[2],51 µM
same,GI50,DU-145,39 µM
same,GI50,[3],69 µM
same,GI50,A2780,60 µM
same,GI50,[4],21 µM
same,GI50,HT-29,92 µM
same,GI50,A-431,58 µM
same,GI50,MCF7,21 µM
same,GI50,[5],> 100 µM
COc1ccc(CNC(=O)/C(C#N)=C/c2ccc(-c3ccccc3)o2)cc1,GI50,[1],> 100 µM
same,GI50,SW480,> 100 µM
same,GI50,[2],> 100 µM
same,GI50,DU-145,> 100 µM
same,GI50,[3],> 100 µM
same,GI50,A2780,> 100 µM
same,GI50,[4],> 100 µM
same,GI50,HT-29,56 µM
same,GI50,A-431,> 100 µM
same,GI50,MCF7,3 µM
same,GI50,[5],> 100 µM
COc1ccc(/C=C(\C#N)C(=O)NCc2ccc(Cl)c(Cl)c2)cc1,GI50,[1],> 100 µM
same,GI50,SW480,95 µM
same,GI50,[2],79 µM
same,GI50,DU-145,70 µM
same,GI50,[3],> 100 µM
same,GI50,A2780,86 µM
same,GI50,[4],93 µM
same,GI50,HT-29,> 100 µM
same,GI50,A-431,90 µM
same,GI50,MCF7,45 µM
same,GI50,[5],> 100 µM
